Converted amounts (≈) assume the structure as drawn.
How the values were obtained:
Format in all cases: functional
[1] = tested on: Enterococcus faecium; assay: Antibacterial activity against vancomycin-resistant Enterococcus faecium ATCC 700221 assessed as inhibition of bacterial growth by Mueller-Hinton broth based assay
[2] = tested on: Mycolicibacterium smegmatis; assay: Antimycobacterial activity against Mycobacterium smegmatis MC2 155 assessed as inhibition of bacterial growth measured after 2 days by resazurin dye based analysis; details: MC2 155, 48 h, time 2 day
How it was run: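 Strains grown in 7H9 broth with 0.2% glycerol, 10% OADC and 0.05% Tween-80. Inoculum was about 5 × 10^5 CFU/mL, checked by plating on 7H10/OADC agar to be 3–8 × 10^5. Read at 2 days for M. smegmatis and 7 days for M. tuberculosis H37Ra, M. bovis and M. avium. Resazurin 30 μg/mL was then added for one further day. Values are averages of at least two experiments.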

[3] = tested on: Staphylococcus aureus; assay: Antibacterial activity against Staphylococcus aureus ATCC 33591 assessed as reduction in bacterial growth by Mueller-Hinton broth based assay
How it was run: (§1)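 Broth MIC by standard procedure in Mueller-Hinton broth, for both B. subtilis 168 and S. aureus ATCC 33591.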

[4] = tested on: Enterococcus faecalis; assay: Antibacterial activity against vancomycin-resistant Enterococcus faecalis ATCC 51299 assessed as inhibition of bacterial growth by Mueller-Hinton broth based assay
[5] = tested on: Bacillus subtilis; assay: Antibacterial activity against Bacillus subtilis 168 assessed as reduction in bacterial growth by Mueller-Hinton broth based assay; how it was run: as §1

Structure (SMILES) | MIC [1] [µg/mL] | MIC [2] [µg/mL] | MIC [3] [µg/mL] | MIC [4] [µg/mL] | MIC [5] [µg/mL]
CN1C(=O)[C@@H]2NC(=O)[C@@H]3NC(=O)[C@@H](c4ccc(O)cc4)NC(=O)[C@H](NC(=O)C(NC(=O)OC(C)(C)C)c4ccc(O)cc4)Cc4c[nH]c5cc(ccc45)-c4cc3cc(c4O)Oc3ccc(cc3)C[C@H]1C(=O)N[C@@H](C(=O)O)c1ccc(O)c(c1)Oc1ccc2cc1 (stereo not given in full) | 16 (≈ 13.1 µM) |  |  |  | 
CN1C(=O)[C@@H]2NC(=O)[C@@H]3NC(=O)[C@@H](c4ccc(O)cc4)NC(=O)[C@H](NC(=O)C(Nc4cccc(F)c4F)c4ccc(O)cc4)Cc4c[nH]c5cc(ccc45)-c4cc3cc(c4O)Oc3ccc(cc3)C[C@H]1C(=O)N[C@@H](C(=O)O)c1ccc(O)c(c1)Oc1ccc2cc1 (stereo not given in full) | 16 (≈ 13 µM) | > 128 | 16 (≈ 13 µM) | 16 (≈ 13 µM) | 8 (≈ 6.49 µM)
CN1C(=O)[C@@H]2NC(=O)[C@@H]3NC(=O)[C@@H](c4ccc(O)cc4)NC(=O)[C@H](NC(=O)C(Nc4cccc(O)c4O)c4ccc(O)cc4)Cc4c[nH]c5cc(ccc45)-c4cc3cc(c4O)Oc3ccc(cc3)C[C@H]1C(=O)N[C@@H](C(=O)O)c1ccc(O)c(c1)Oc1ccc2cc1 (stereo not given in full) | 16 (≈ 13 µM) | > 128 | 16 (≈ 13 µM) | 8 (≈ 6.51 µM) | 4 (≈ 3.25 µM)
CN1C(=O)[C@@H]2NC(=O)[C@@H]3NC(=O)[C@@H](c4ccc(O)cc4)NC(=O)[C@H](NC(=O)C(Nc4ccc(O)c(O)c4O)c4ccc(O)cc4)Cc4c[nH]c5cc(ccc45)-c4cc3cc(c4O)Oc3ccc(cc3)C[C@H]1C(=O)N[C@@H](C(=O)O)c1ccc(O)c(c1)Oc1ccc2cc1 (stereo not given in full) | 16 (≈ 12.8 µM) | > 128 | 16 (≈ 12.8 µM) | 8 (≈ 6.42 µM) | 4 (≈ 3.21 µM)
CN1C(=O)[C@@H]2NC(=O)[C@@H]3NC(=O)[C@@H](c4ccc(O)cc4)NC(=O)[C@H](NC(=O)C(Nc4cc(Cl)cc(Cl)c4Cl)c4ccc(O)cc4)Cc4c[nH]c5cc(ccc45)-c4cc3cc(c4O)Oc3ccc(cc3)C[C@H]1C(=O)N[C@@H](C(=O)O)c1ccc(O)c(c1)Oc1ccc2cc1 (stereo not given in full) | 16 (≈ 12.3 µM) | > 128 | 4 (≈ 3.08 µM) | 8 (≈ 6.15 µM) | 4 (≈ 3.08 µM)
CN1C(=O)[C@@H]2NC(=O)[C@@H]3NC(=O)[C@@H](c4ccc(O)cc4)NC(=O)[C@H](NC(=O)C(NCCO)c4ccc(O)cc4)Cc4c[nH]c5cc(ccc45)-c4cc3cc(c4O)Oc3ccc(cc3)C[C@H]1C(=O)N[C@@H](C(=O)OCCO)c1ccc(O)c(c1)Oc1ccc2cc1 (stereo not given in full) |  | 16 (≈ 13.2 µM) | 32 (≈ 26.5 µM) |  | 
CCCCCCCCCCCNC(C(=O)N[C@@H]1Cc2c[nH]c3cc(ccc23)-c2cc3cc(c2O)Oc2ccc(cc2)C[C@H]2C(=O)N[C@@H](C(=O)O)c4ccc(O)c(c4)Oc4ccc(cc4)[C@@H](NC(=O)[C@@H]3NC(=O)[C@@H](c3ccc(O)cc3)NC1=O)C(=O)N2C)c1ccc(O)cc1 (stereo not given in full) |  |  | 16 (≈ 12.5 µM) | 4 (≈ 3.14 µM) | 
CN1C(=O)[C@@H]2NC(=O)[C@@H]3NC(=O)[C@@H](c4ccc(O)cc4)NC(=O)[C@H](NC(=O)C(NCCCCCCB(O)O)c4ccc(O)cc4)Cc4c[nH]c5cc(ccc45)-c4cc3cc(c4O)Oc3ccc(cc3)C[C@H]1C(=O)N[C@@H](C(=O)OCCCCCCB(O)O)c1ccc(O)c(c1)Oc1ccc2cc1 (stereo not given in full) |  |  |  | 64 (≈ 46.5 µM) | 
CN1C(=O)[C@@H]2NC(=O)[C@@H]3NC(=O)[C@@H](c4ccc(O)cc4)NC(=O)[C@H](NC(=O)C(Nc4cccc(O)c4)c4ccc(O)cc4)Cc4c[nH]c5cc(ccc45)-c4cc3cc(c4O)Oc3ccc(cc3)C[C@H]1C(=O)N[C@@H](C(=O)O)c1ccc(O)c(c1)Oc1ccc2cc1 (stereo not given in full) | 4 (≈ 3.3 µM) | > 128 | 4 (≈ 3.3 µM) | 4 (≈ 3.3 µM) | 0.5 (≈ 0.412 µM)
CN1C(=O)[C@@H]2NC(=O)[C@@H]3NC(=O)[C@@H](c4ccc(O)cc4)NC(=O)[C@H](NC(=O)C(Nc4ccc(B(O)O)cc4)c4ccc(O)cc4)Cc4c[nH]c5cc(ccc45)-c4cc3cc(c4O)Oc3ccc(cc3)C[C@H]1C(=O)N[C@@H](C(=O)O)c1ccc(O)c(c1)Oc1ccc2cc1 (stereo not given in full) | 8 (≈ 6.45 µM) | > 128 | 8 (≈ 6.45 µM) | 8 (≈ 6.45 µM) | 1 (≈ 0.806 µM)
CCCCCCCCNC(C(=O)N[C@@H]1Cc2c[nH]c3cc(ccc23)-c2cc3cc(c2O)Oc2ccc(cc2)C[C@H]2C(=O)N[C@@H](C(=O)O)c4ccc(O)c(c4)Oc4ccc(cc4)[C@@H](NC(=O)[C@@H]3NC(=O)[C@@H](c3ccc(O)cc3)NC1=O)C(=O)N2C)c1ccc(O)cc1 (stereo not given in full) |  |  |  | 8 (≈ 6.49 µM) | 
CN1C(=O)[C@@H]2NC(=O)[C@@H]3NC(=O)[C@@H](c4ccc(O)cc4)NC(=O)[C@H](NC(=O)C(Nc4cccc(-c5ccc(F)cc5)c4)c4ccc(O)cc4)Cc4c[nH]c5cc(ccc45)-c4cc3cc(c4O)Oc3ccc(cc3)C[C@H]1C(=O)N[C@@H](C(=O)O)c1ccc(O)c(c1)Oc1ccc2cc1 (stereo not given in full) | 16 (≈ 12.4 µM) | > 128 | > 128 | 16 (≈ 12.4 µM) | > 128
CN[C@H](CC(C)C)C(=O)N[C@H]1C(=O)N[C@@H](CC(N)=O)C(=O)N[C@H]2C(=O)N[C@H]3C(=O)N[C@H](C(=O)N[C@H](C(=O)O)c4cc(O)cc(O)c4-c4cc3ccc4O)[C@H](O)c3ccc(c(Cl)c3)Oc3cc2cc(c3O[C@@H]2O[C@H](CO)[C@@H](O)[C@H](O)[C@H]2O[C@H]2C[C@](C)(N)[C@H](O)[C@H](C)O2)Oc2ccc(cc2Cl)[C@H]1O [VANCOMYCIN] | > 128 | 4 (≈ 2.76 µM) |  | 32 (≈ 22.1 µM) | 0.5 (≈ 0.345 µM)
CN1C(=O)[C@@H]2NC(=O)[C@@H]3NC(=O)[C@@H](c4ccc(O)cc4)NC(=O)[C@H](NC(=O)C(Nc4cccc(C(F)(F)F)c4)c4ccc(O)cc4)Cc4c[nH]c5cc(ccc45)-c4cc3cc(c4O)Oc3ccc(cc3)C[C@H]1C(=O)N[C@@H](C(=O)O)c1ccc(O)c(c1)Oc1ccc2cc1 (stereo not given in full) | 16 (≈ 12.6 µM) | > 128 | 8 (≈ 6.32 µM) | 8 (≈ 6.32 µM) | 4 (≈ 3.16 µM)
CN1C(=O)[C@@H]2NC(=O)[C@@H]3NC(=O)[C@@H](c4ccc(O)cc4)NC(=O)[C@H](NC(=O)C(Nc4cc(C(F)(F)F)cc(C(F)(F)F)c4)c4ccc(O)cc4)Cc4c[nH]c5cc(ccc45)-c4cc3cc(c4O)Oc3ccc(cc3)C[C@H]1C(=O)N[C@@H](C(=O)O)c1ccc(O)c(c1)Oc1ccc2cc1 (stereo not given in full) | 8 (≈ 6 µM) | > 128 | 8 (≈ 6 µM) | 8 (≈ 6 µM) | 8 (≈ 6 µM)
CN1C(=O)[C@@H]2NC(=O)[C@@H]3NC(=O)[C@@H](c4ccc(O)cc4)NC(=O)[C@H](NC(=O)C(Nc4ccccn4)c4ccc(O)cc4)Cc4c[nH]c5cc(ccc45)-c4cc3cc(c4O)Oc3ccc(cc3)C[C@H]1C(=O)N[C@@H](C(=O)O)c1ccc(O)c(c1)Oc1ccc2cc1 (stereo not given in full) | 16 (≈ 13.4 µM) |  |  | 16 (≈ 13.4 µM) | 4 (≈ 3.34 µM)
CN1C(=O)[C@@H]2NC(=O)[C@@H]3NC(=O)[C@@H](c4ccc(O)cc4)NC(=O)[C@H](NC(=O)C(Nc4ccc(F)cc4)c4ccc(O)cc4)Cc4c[nH]c5cc(ccc45)-c4cc3cc(c4O)Oc3ccc(cc3)C[C@H]1C(=O)N[C@@H](C(=O)O)c1ccc(O)c(c1)Oc1ccc2cc1 (stereo not given in full) | 8 (≈ 6.58 µM) | > 128 | 8 (≈ 6.58 µM) | 8 (≈ 6.58 µM) | 2 (≈ 1.65 µM)
CCCCNC(C(=O)N[C@@H]1Cc2c[nH]c3cc(ccc23)-c2cc3cc(c2O)Oc2ccc(cc2)C[C@H]2C(=O)N[C@@H](C(=O)O)c4ccc(O)c(c4)Oc4ccc(cc4)[C@@H](NC(=O)[C@@H]3NC(=O)[C@@H](c3ccc(O)cc3)NC1=O)C(=O)N2C)c1ccc(O)cc1 (stereo not given in full) |  |  | 16 (≈ 13.6 µM) |  | 
CN1C(=O)[C@@H]2NC(=O)[C@@H]3NC(=O)[C@@H](c4ccc(O)cc4)NC(=O)[C@H](NC(=O)C(Nc4cc(F)cc(F)c4F)c4ccc(O)cc4)Cc4c[nH]c5cc(ccc45)-c4cc3cc(c4O)Oc3ccc(cc3)C[C@H]1C(=O)N[C@@H](C(=O)O)c1ccc(O)c(c1)Oc1ccc2cc1 (stereo not given in full) | 4 (≈ 3.2 µM) | > 128 | 8 (≈ 6.39 µM) | 8 (≈ 6.39 µM) | 4 (≈ 3.2 µM)
CNCCNC(=O)[C@@H]1NC(=O)[C@@H]2Cc3ccc(cc3)Oc3cc4cc(c3O)-c3ccc5c(c[nH]c5c3)C[C@@H](NC(=O)C(N)c3ccc(O)cc3)C(=O)N[C@H](c3ccc(O)cc3)C(=O)N[C@H]4C(=O)N[C@@H](C(=O)N2C)c2ccc(cc2)Oc2cc1ccc2O (stereo not given in full) | 1 (≈ 0.849 µM) | 0.5 (≈ 0.425 µM) |  | 4 (≈ 3.4 µM) | 
CN(C)CCCNC(=O)[C@@H]1NC(=O)[C@@H]2Cc3ccc(cc3)Oc3cc4cc(c3O)-c3ccc5c(c[nH]c5c3)C[C@@H](NC(=O)C(N)c3ccc(O)cc3)C(=O)N[C@H](c3ccc(O)cc3)C(=O)N[C@H]4C(=O)N[C@@H](C(=O)N2C)c2ccc(cc2)Oc2cc1ccc2O (stereo not given in full) | 2 (≈ 1.66 µM) |  |  |  | 
CN1C(=O)[C@@H]2NC(=O)[C@@H]3NC(=O)[C@@H](c4ccc(O)cc4)NC(=O)[C@H](NC(=O)C(NCCS(=O)(=O)O)c4ccc(O)cc4)Cc4c[nH]c5cc(ccc45)-c4cc3cc(c4O)Oc3ccc(cc3)C[C@H]1C(=O)N[C@@H](C(=O)OCCS(=O)(=O)O)c1ccc(O)c(c1)Oc1ccc2cc1 (stereo not given in full) | > 128 |  | > 128 | > 128 | 
CN1C(=O)[C@@H]2NC(=O)[C@@H]3NC(=O)[C@@H](c4ccc(O)cc4)NC(=O)[C@H](NC(=O)Cc4ccc(O)cc4)Cc4c[nH]c5cc(ccc45)-c4cc3cc(c4O)Oc3ccc(cc3)C[C@H]1C(=O)N[C@@H](C(=O)NCCC[N+]1(C)CCCC1)c1ccc(O)c(c1)Oc1ccc2cc1 | 8 | 1 | > 128 |  | 

— ChEMBL document CHEMBL5331111, “Synthetic Biology Facilitates Semisynthetic Development of Type V Glycopeptide Antibiotics Targeting Vancomycin-Resistant Enterococcus” (J Med Chem, 2023)
